Laboratory results from ChEMBL document CHEMBL2380239, “Novel ROS-activated agents utilize a tethered amine to selectively target acute myeloid leukemia” (Bioorg Med Chem Lett, 2013).

Key:
[1] = test system: HeLa; assay: Cytotoxicity against human HeLa cells after 48 hrs by MTT assay; assay type: functional, cell-based
[2] = Cytotoxicity against human MA9.3 cells after 48 hrs by MTT assay; assay type: functional, cell-based
Procedure, shortened: (§1)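 Non-transformed human CD34+ blood stem/progenitor cells from umbilical cord blood were run alongside MA9.3, an AML line made by introducing the MLL-AF9 oncogene into human CD34+ cells. IC50 was determined on each cell type. Therapeutic index is the ratio between the MA9.3 and CD34+ IC50 values.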

[3] = Cytotoxicity against human CD34-positive blood stem/progenitor cells after 48 hrs by MTT assay; assay type: cell-based; procedure, shortened: as §1
[4] = Therapeutic index, ratio of IC50 for human CD34-positive blood stem/progenitor cells to IC50 for human MA9.3 cells; settings: CD34-positive blood stem/progenitor cells versus MA9.3 cells, read-out: Ratio IC50
Procedure, shortened: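 Cytotoxicity was measured in parallel on non-cancerous human CD34+ blood stem/progenitor cells (UCB) and on the MA9.3 AML line, which was made by introducing the MLL-AF9 oncogene into human CD34+ cells. The index is IC50 in CD34+ cells divided by IC50 in MA9.3, reported as mean ± error.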

Structure (SMILES)	IC50 [1] [µM]	IC50 [2] [µM]	IC50 [3] [µM]	selectivity ratio [4]
CN(CCCCOc1ccc(O)cc1)c1ccccc1	12			
CN(CCCCCOc1ccc(O)cc1)c1ccccc1	13			
CN(CCOc1ccc(O)cc1)Cc1ccccc1	33			
CN(C(=O)COc1ccc(O)cc1)c1ccccc1	> 125			
CN(CCCOc1ccccc1)c1ccccc1	> 125			
CCOc1ccc(O)cc1 [1-hydroxy-4-ethoxybenzene]	> 125			
O=C(O)CCCc1ccc(N(CCCl)CCCl)cc1 [CHLORAMBUCIL]		8.7	11	1.3
Nc1ccn([C@@H]2O[C@H](CO)[C@@H](O)[C@@H]2O)c(=O)n1 [CYTARABINE]		0.92	0.59	0.6
COc1cccc2c1C(=O)c1c(O)c3c(c(O)c1C2=O)C[C@@](O)(C(=O)CO)C[C@@H]3O[C@H]1C[C@H](N)[C@H](O)[C@H](C)O1 [DOXORUBICIN]		0.086	0.076	
